In PMC2605181 (Nature chemical biology, 2008):
“Also recorded” adds a separate entry of the source.

Assays:
MAGL [1] = target: T1, MAGL (Mus musculus, UniProt O35678); assay: Competitive ABPP; format: biochemical; settings: for inhibition of MAGL by competitive ABPP: 30 min
T1 sequence (O35678 1-303): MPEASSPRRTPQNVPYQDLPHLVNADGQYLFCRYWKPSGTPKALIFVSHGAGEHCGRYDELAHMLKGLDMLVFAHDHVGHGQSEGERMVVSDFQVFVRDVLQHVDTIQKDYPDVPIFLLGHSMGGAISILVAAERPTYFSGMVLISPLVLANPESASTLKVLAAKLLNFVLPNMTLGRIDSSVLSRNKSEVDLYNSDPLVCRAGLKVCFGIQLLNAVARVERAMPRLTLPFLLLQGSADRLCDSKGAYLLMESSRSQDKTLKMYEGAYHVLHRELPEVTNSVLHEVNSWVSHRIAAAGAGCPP

[2] = test system: interstitial brain levels of 2-AG and AEA; assay: In vivo microdialysis, nucleus accumbens, neuronal depolarization; parameters: species or system mouse; settings: 10 mg kg^-1 i.p.
Procedure, shortened: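 Male C57Bl/6 mice received test compound at t = -60 min. Dialysate was sampled from nucleus accumbens. Depolarization was by perfusion with high potassium/calcium artificial CSF at t = 0-90 min. […] Mean ± SEM; n = 8 treated, 6 vehicle.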

[3] = test system: brain levels of 2-AG, arachidonic acid, NAEs, MAGs; assay: Measurement of brain lipids in treated mice; format: in vivo, mouse
FAAH [4] = target: T2, FAAH (Mus musculus, UniProt O08914); assay: Competitive ABPP; format: biochemical; settings: for inhibition of FAAH by competitive ABPP: mouse brain membrane proteome, 30 min, Fig. 1b
T2 sequence (O08914 1-579): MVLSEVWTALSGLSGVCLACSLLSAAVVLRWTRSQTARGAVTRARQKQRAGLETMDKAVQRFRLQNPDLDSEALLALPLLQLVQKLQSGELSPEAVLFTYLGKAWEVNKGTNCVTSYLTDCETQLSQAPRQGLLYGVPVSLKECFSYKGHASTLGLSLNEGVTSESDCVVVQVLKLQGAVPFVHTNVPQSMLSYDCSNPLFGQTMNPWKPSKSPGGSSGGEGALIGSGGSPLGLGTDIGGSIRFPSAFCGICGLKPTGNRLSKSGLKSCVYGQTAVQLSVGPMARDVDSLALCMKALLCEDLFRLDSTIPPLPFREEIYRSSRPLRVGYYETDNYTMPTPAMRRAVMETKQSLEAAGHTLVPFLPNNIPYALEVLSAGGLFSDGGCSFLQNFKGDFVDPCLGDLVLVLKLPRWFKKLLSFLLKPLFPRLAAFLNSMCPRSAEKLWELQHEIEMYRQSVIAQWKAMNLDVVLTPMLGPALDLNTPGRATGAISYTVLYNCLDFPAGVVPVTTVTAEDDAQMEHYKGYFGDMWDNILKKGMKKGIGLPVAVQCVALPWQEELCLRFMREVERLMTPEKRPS
Procedure, shortened: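 Mouse brain membrane proteome (1 mg ml-1 in PBS) preincubated with test compound (1 nM to 10 μM) for 30 min at 37°C, then FP-rhodamine (2 μM final) for 30 min at room temperature, quenched, SDS-PAGE, in-gel fluorescence; DMSO control. kobs [I]-1: proteome with 0.01-15 μM for 10-40 min at 37°C, aliquots FP-rhodamine-labelled 2 min every 10 min; FAAH band density fit exponentially for pseudo-first-order constants.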

CB1 receptors = assay: CB1 receptor binding assay, cerebellar membranes; settings: JZL184 0.001-10 µM
mice [5] = assay: Locomotor activity; format: in vivo, mouse
Procedure, shortened: (§1)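 Measured as part of the cannabinoid tetrad test in mice. Test compound was dissolved in 4:1 v/v PEG300:Tween80 by vortexing, sonication and gentle heating, and given i.p. at 4 μl g-1 body weight; vehicle-only group as control. Rimonabant, where used, was given in 18:1:1 v/v/v saline:ethanol:alkamuls-620.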

[6] = Time course of JZL184 in mouse brain; format: in vivo; settings: C57Bl/6J
brain serine hydrolases = assay: Other brain serine hydrolase activities from treated mice; format: in vivo, mouse; settings: 16 mg kg^-1, 4 h
Procedure, shortened: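 Male C57Bl/6J mice (6-8 weeks, 20-26 g) given 16 mg kg-1 i.p. in 4:1 v/v PEG300:Tween80 or vehicle alone. At 4 h, killed by decapitation under isoflurane; brain half flash frozen for protein work. Brain membrane proteomes underwent competitive ABPP with the biotinylated FP probe, then MudPIT identification of serine hydrolase activities relative to vehicle. n = 3-5 mice per group.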

ABHD6 = target: T3, ABHD6 (Mus musculus, UniProt Q8R2Y0); assay: Competitive ABPP; format: biochemical; settings: for inhibition of ABHD6 by competitive ABPP: mouse brain membrane proteome, 30 min, Fig. 1b
T3 sequence (Q8R2Y0 1-336): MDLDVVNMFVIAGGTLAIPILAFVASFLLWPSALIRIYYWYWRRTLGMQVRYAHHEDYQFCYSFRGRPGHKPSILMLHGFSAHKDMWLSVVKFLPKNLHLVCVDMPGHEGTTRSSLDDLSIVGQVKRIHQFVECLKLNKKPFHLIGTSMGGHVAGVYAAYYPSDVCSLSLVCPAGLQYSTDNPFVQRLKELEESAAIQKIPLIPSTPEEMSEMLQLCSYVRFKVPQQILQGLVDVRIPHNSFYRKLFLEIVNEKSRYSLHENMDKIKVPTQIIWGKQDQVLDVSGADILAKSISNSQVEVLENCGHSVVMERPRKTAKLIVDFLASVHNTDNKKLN
Procedure, shortened: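 Mouse brain membrane proteome at 1 mg ml-1 in PBS, preincubated with test compound (1 nM to 10 μM) for 30 min at 37°C, then FP-rhodamine (2 μM final) for 30 min at room temperature. Quenched in SDS loading buffer and boiled 5 min at 90°C. Run on SDS-PAGE with in-gel fluorescence scanning; DMSO-only proteome served as control.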

mice [7] = assay: Acetic acid writhing; format: in vivo, mouse
Procedure, shortened: (§2)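 Test compound was given in 4:1 v/v PEG300:Tween80 at 4 μl g-1: i.p. for tail immersion and acetic acid stretching; p.o. in PEG300 for formalin phase 1 (40 mg kg-1). Rimonabant was given in 18:1:1 saline:ethanol:alkamuls-620. Vehicle and rimonabant-pretreated groups were compared; mean ± SEM, n = 6-14 mice per group.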

FAAH [8] = target: T2, FAAH; assay: FAAH activity of brain membranes from treated mice; format: in vivo
Procedure, shortened: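 Male C57Bl/6J mice (6-8 weeks, 20-26 g) dosed i.p. in 4:1 v/v PEG300:Tween80, with vehicle-only controls. Killed by decapitation under isoflurane 0.5-24 h later; brain hemisected and flash frozen, one half used for membrane proteomes. FAAH activity measured by gel competitive ABPP, FP-biotin ABPP-MudPIT and LC-MS oleamide hydrolysis. Means ± SEM, n = 3-5 mice per group.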

mice [9] = assay: Tail immersion test of acute thermal pain sensation; format: in vivo, mouse
Procedure, shortened: as §2

mice [10] = assay: Formalin test; format: in vivo, mouse
Procedure, shortened: as §2

mice [11] = assay: Catalepsy bar test and overt behaviour; format: in vivo, mouse
Procedure, shortened: as §1

CB2 receptors = CB2 receptors (Homo sapiens, UniProt P34972); assay: CB2 receptor binding assay, CB2 transfected CHO cell membranes; settings: JZL184 0.0005-5 µM
mice [12] = assay: Rectal temperature; format: in vivo, mouse
Procedure, shortened: as §1

MAGL [13] = target: T1, MAGL; assay: MAGL activity of brain membranes from treated mice; format: in vivo; settings: 16 mg kg^-1 i.p., 4 h
[14] = mouse brain membrane proteome, Fig. 1b
[15] = brain membrane proteome, FP-rhodamine labeling
[16] = 16 mg kg^-1 i.p., wild-type / CB1+/+ mice
[17] = rimonabant 3 mg kg^-1 pre-treatment

CB2 receptors, sequence (P34972 whole entry): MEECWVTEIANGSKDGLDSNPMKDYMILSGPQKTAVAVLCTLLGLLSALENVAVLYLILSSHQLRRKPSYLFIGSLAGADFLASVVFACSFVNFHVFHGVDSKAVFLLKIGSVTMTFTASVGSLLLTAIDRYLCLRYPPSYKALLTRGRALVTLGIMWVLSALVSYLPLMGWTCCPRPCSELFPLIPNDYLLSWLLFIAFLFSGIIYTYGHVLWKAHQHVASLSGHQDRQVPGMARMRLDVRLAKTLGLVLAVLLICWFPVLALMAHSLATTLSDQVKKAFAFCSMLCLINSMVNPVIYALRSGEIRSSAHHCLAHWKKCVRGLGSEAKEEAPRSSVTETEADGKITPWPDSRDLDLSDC

SMILES: COc1ccc(C(O)(c2ccc(OC)cc2)C2CCN(C(=O)Oc3ccc([N+](=O)[O-])cc3)CC2)cc1 [JZL175]
- selectivity for MAGL over FAAH and ABHD6 by competitive ABPP (MAGL [1]; [14]): exhibited selectivity for MAGL over both FAAH and ABHD6

SMILES: O=C(Oc1ccc([N+](=O)[O-])cc1)N1CCC(C(O)(c2ccc3c(c2)OCO3)c2ccc3c(c2)OCO3)CC1 [JZL184]
- baseline interstitial levels of 2-AG (before depolarization) ([2]; 1 h prior to depolarization): did not observe changes
- interstitial brain levels of 2-AG following neuronal depolarization ([2]; nucleus accumbens): dramatically elevated
- interstitial brain levels of AEA ([2]; nucleus accumbens): did not affect; also recorded: no significant alteration
- elevation of brain 2-AG above control levels ([3]; 16 mg kg^-1 i.p., for at least 8 h): 7-9 fold
- elevation of brain 2-AG (summary statement) ([3]; administration to mice): 8 fold
- elevation of brain 2-AG levels above baseline ([3]; higher doses (up to 40 mg kg^-1 i.p.), 4 h): 8-10 fold
- period for which elevated brain 2-AG levels were maintained ([3]; single dose): at least 8 h
- concentration at which inhibition of FAAH is observed by competitive ABPP (FAAH [4]; 30 min preincubation): 10 µM
- kobs [I]^-1 for FAAH (FAAH [4]; [15]): 13 M⁻¹ s⁻¹
- interaction with CB1 receptors (displacement of 3H-rimonabant) (CB1 receptors): did not interact
- hypomotility in CB1^-/- mice (mice [5]; 16 mg kg^-1 i.p., CB1^-/- mice): did not produce significant hypomotility, hypothermia, or analgesia
- hypomotility (mice [5]; [16]): hypomotility
- half-life [6]: ~7 h
- effect on other brain serine hydrolases by ABPP-MudPIT (brain serine hydrolases): none of the other ∼40 brain serine hydrolases profiled by ABPP-MudPIT were significantly affected
- concentration at which inhibition of ABHD6 is observed by competitive ABPP (ABHD6; 30 min preincubation): 10 µM
- antinociception in acetic acid writhing test (mice [7]; 16 mg kg^-1, 2 h): significant analgesic activity; also recorded: antinociceptive effects
- inhibition of brain FAAH by ABPP-MudPIT (FAAH [8]; 16 mg kg^-1, 4 h): partial inhibition
- brain FAAH blockade, maximum at any time point (FAAH [8]; 16 mg kg^-1 i.p., 0.5-24 h): ≤ 70%
- antinociception in tail immersion test (mice [9]; 16 mg kg^-1 i.p., 2 h, wild-type / CB1+/+ mice): significant analgesic activity; also recorded: antinociceptive effects
- antinociception in formalin test, phase 1 (mice [10]; 40 mg kg^-1 p.o.): antinociceptive effects
- antinociception in formalin test, phase 2 (mice [10]; 40 mg kg^-1 p.o.): antinociceptive effects
- analgesic activity in formalin test (mice [10]; text: 16 mg kg^-1, 2 h): significant analgesic activity
- catalepsy in the bar test (mice [11]; 16 mg kg^-1 i.p.): did not, however, induce catalepsy; also recorded: did not develop catalepsy
- overt posture and appearance (spontaneous limb splaying) (mice [11]; JZL184-treated mice): appeared generally normal
- interaction with CB2 receptors (radioligand displacement) (CB2 receptors): did not interact
- hypothermia in CB1^-/- mice (mice [12]; 16 mg kg^-1 i.p., CB1^-/- mice): did not produce significant hypomotility, hypothermia, or analgesia
- hypothermia (mice [12]; [16]): significant hypothermia
- blockade of brain MAGL activity (competitive ABPP, ABPP-MudPIT) (MAGL [13]): near-complete blockade
- residual brain 2-AG hydrolysis activity (MAGL [13]): 15 % of control
- blockade of MAGL activity by competitive ABPP (MAGL [1]; as low as 50 nM JZL184, 30 min preincubation): Near-complete blockade
- kobs [I]^-1 for MAGL (MAGL [1]; [15]): 4400 M⁻¹ s⁻¹

SMILES: NC(=O)c1cccc(-c2cccc(OC(=O)NC3CCCCC3)c2)c1 [URB597, reference compound]
- brain 2-AG or arachidonic acid levels ([3]; URB597 10 mg kg^-1 i.p.): without altering
- brain anandamide and other NAEs ([3]; URB597 10 mg kg^-1 i.p.): significant elevations
- brain FAAH activity (FAAH [8]; URB597 10 mg kg^-1 i.p.): completely inhibited

SMILES: CN(Cc1cccc(-c2ccncc2)c1)C(=O)Oc1ccc([N+](=O)[O-])cc1 [WWL98]
- inhibition of FAAH by competitive ABPP (FAAH [4]): inhibited
- inhibition of ABHD6 by competitive ABPP (ABHD6): inhibited
- inhibition of MAGL by competitive ABPP (MAGL [1]; [14]): inhibited

SMILES: O=C(Oc1ccc([N+](=O)[O-])cc1)N1CCN(C(c2ccc(F)cc2)c2ccc(F)cc2)CC1 [WWL152]
- inhibition of FAAH by competitive ABPP (FAAH [4]): greatly reducing activity for FAAH
- inhibition of ABHD6 by competitive ABPP (ABHD6): preserve potency
- inhibition of MAGL by competitive ABPP (MAGL [1]; [14]): preserve potency

SMILES: COc1ccc(C(c2ccc(OC)cc2)N2CCN(C(=O)Oc3ccc([N+](=O)[O-])cc3)CC2)cc1 [WWL162]
- inhibition of FAAH by competitive ABPP (FAAH [4]): greatly reducing activity for FAAH
- inhibition of ABHD6 by competitive ABPP (ABHD6): preserve potency
- inhibition of MAGL by competitive ABPP (MAGL [1]; [14]): preserve potency

SMILES: Cc1c(C(=O)NN2CCCCC2)nn(-c2ccc(Cl)cc2Cl)c1-c1ccc(Cl)cc1 [rimonabant, reference compound]
- effect of rimonabant on its own on movement (mice [5]; rimonabant 3 mg kg^-1): significant reductions in movement
- blockade of JZL184-induced immobility (mice [5]; [17]): partial blockade
- blockade of JZL184 effect in acetic acid writhing test (mice [7]; [17]): blocked
- blockade of JZL184 effect in tail immersion test (mice [9]; [17]): blocked
- blockade of JZL184 effect in formalin test (mice [10]; [17]): blocked
- blockade of hypothermic effect of JZL184 (mice [12]; [17]): completely blocked
